Experimental data published in ChEMBL document CHEMBL2331221, “Potent elastase inhibitors from cyanobacteria: structural basis and mechanisms mediating cytoprotective and anti-inflammatory effects in bronchial epithelial cells” (J Med Chem, 2013).
The source made the active and inactive calls.

Legend:
Tryptase gamma = Tryptase gamma (Homo sapiens, UniProt Q9NRR2); test: Inhibition of Tryptase gamma1 (unknown origin) using Z-GPR-AMC substrate incubated for 15 mins prior to substrate addition measured for 2 hrs
Tryptase gamma, sequence (Q9NRR2 38-321 limits assumed, other chains not shown): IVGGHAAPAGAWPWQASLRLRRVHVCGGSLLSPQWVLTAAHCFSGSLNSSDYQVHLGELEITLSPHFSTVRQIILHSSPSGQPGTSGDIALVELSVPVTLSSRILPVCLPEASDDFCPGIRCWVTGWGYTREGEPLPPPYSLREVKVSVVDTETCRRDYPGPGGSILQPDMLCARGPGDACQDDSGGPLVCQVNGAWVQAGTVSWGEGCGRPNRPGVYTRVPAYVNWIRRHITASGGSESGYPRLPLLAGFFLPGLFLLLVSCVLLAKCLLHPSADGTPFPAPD
How it was run: (§1)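 Protease panel screen: enzyme and inhibitor preincubated 15 min in reaction buffer, then substrate added; reaction followed for 2 h and the initial linear part of the progress curve used for activity. Enzyme, substrate, buffer and detection details are given only in a supporting table.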

[1] = biological target: T1, Neutrophil elastase (Homo sapiens) (UniProt P08246); settings: 10 uM
T1 sequence (whole entry): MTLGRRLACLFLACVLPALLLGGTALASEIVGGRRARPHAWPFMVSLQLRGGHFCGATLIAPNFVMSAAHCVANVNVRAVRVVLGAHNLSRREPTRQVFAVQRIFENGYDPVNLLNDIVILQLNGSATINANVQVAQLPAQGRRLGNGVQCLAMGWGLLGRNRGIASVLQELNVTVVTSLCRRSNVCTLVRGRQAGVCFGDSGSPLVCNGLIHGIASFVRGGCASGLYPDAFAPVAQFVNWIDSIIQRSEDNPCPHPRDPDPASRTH

[2] = biological target: Macrophage metalloelastase (Homo sapiens) (UniProt P39900); test: Inhibition of MMP12 (unknown origin) using (5-FAM/QXLTM) FRET peptide substrate assessed as residual activity at 10 uM incubated for 15 mins prior to substrate addition measured for 2 hrs
Macrophage metalloelastase (Homo sapiens), sequence (P39900 106-470 limits assumed): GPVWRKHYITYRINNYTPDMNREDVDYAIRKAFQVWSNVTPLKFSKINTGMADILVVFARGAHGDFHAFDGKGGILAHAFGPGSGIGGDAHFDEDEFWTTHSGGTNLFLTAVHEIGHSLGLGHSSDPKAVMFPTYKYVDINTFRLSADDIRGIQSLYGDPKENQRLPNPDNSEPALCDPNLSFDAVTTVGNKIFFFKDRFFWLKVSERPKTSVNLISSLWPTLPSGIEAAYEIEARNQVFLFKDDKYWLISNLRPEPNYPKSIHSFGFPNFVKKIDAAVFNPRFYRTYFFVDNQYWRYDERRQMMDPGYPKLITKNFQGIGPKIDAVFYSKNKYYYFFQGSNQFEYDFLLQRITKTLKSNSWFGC
How it was run: (§2)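 Protease panel screen: enzyme and test inhibitor preincubated 15 min in the enzyme's reaction buffer, then substrate added. Reaction followed for 2 h, and activity was taken from the initial linear portion of the progress-curve slope. Enzyme, substrate, buffer and detection conditions for each target are given only in the paper's supporting table.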

[3] = biological target: T1, Neutrophil elastase (Homo sapiens); settings: 10 uM; remark: listed apart in the source
[4] = Inhibition of Hepatitis C virus NS3/4A protease using Anaspec EnzoLyte substrate incubated for 15 mins prior to substrate addition measured for 2 hrs; parameters: species or system Hepacivirus hominis; how it was run: as §2
[5] = biological target: Angiotensin-converting enzyme (Homo sapiens) (UniProt P12821); test: Inhibition of ACE1 (unknown origin) using MCA-RPPGFSAFK(Dnp) substrate assessed as residual activity at 10 uM incubated for 15 mins prior to substrate addition measured for 2 hrs; how it was run: as §2
Angiotensin-converting enzyme (Homo sapiens), sequence (P12821 whole entry): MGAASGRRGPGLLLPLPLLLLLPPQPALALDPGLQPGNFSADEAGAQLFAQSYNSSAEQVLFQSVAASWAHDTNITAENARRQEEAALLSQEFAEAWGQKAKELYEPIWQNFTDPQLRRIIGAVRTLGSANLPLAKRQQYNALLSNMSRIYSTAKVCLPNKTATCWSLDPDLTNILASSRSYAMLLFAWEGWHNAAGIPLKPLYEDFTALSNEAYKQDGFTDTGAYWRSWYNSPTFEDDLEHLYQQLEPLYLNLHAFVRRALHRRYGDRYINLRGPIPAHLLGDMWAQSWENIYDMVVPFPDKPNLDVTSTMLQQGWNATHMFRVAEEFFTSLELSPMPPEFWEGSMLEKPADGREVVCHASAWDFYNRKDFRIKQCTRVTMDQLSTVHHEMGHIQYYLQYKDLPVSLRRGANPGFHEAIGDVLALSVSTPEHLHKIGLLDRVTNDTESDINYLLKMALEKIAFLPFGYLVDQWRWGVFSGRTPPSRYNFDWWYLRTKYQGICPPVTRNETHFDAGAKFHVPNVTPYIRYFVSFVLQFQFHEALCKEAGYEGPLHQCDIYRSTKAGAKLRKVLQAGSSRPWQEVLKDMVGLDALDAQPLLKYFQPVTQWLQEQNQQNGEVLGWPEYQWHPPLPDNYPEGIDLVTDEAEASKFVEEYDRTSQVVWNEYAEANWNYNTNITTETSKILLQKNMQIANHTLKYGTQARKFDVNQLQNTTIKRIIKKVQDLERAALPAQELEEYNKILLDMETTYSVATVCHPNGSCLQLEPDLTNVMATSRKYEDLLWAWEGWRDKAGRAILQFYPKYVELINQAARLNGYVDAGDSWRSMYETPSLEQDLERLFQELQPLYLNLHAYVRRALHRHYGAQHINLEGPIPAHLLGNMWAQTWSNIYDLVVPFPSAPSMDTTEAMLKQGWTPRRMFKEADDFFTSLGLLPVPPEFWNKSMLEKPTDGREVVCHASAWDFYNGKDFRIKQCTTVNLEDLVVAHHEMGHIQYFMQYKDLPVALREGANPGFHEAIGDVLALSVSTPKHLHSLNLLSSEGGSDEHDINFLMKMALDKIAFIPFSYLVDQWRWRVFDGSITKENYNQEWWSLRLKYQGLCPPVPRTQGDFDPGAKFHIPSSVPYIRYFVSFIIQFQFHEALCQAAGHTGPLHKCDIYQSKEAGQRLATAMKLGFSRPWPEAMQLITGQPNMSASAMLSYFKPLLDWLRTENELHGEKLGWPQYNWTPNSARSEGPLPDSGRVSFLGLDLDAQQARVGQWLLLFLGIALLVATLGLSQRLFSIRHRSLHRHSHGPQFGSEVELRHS

[6] = biological target: Plasminogen (Homo sapiens) (UniProt P00747); test: Inhibition of Plasmin (unknown origin) using H-D-CHA -Ala-Arg-AMC.2AcOH substrate assessed as residual activity at 10 uM incubated for 15 mins prior to substrate addition measured for 2 hrs; how it was run: as §1
[7] = biological target: Dipeptidyl peptidase 1 (Homo sapiens) (UniProt P53634); test: Inhibition of Cathepsin C (unknown origin) using Z-FR-AMC substrate assessed as residual activity at 10 uM incubated for 15 mins prior to substrate addition measured for 2 hrs; how it was run: as §2
[8] = Inhibition of human pancreatic Chymotrypsin using Suc-AAPF-pNa substrate incubated for 15 mins prior to substrate addition measured for 2 hrs; how it was run: as §1
[9] = biological target: Dipeptidyl peptidase 9 (Homo sapiens) (UniProt Q86TI2); test: Inhibition of DPP9 (unknown origin) using H-GP-AMC substrate assessed as residual activity at 10 uM incubated for 15 mins prior to substrate addition measured for 2 hrs; how it was run: as §2
[10] = biological target: Cathepsin B (Homo sapiens) (UniProt P07858); test: Inhibition of Cathepsin B (unknown origin) using Z-FR-AMC substrate assessed as residual activity at 10 uM incubated for 15 mins prior to substrate addition measured for 2 hrs; how it was run: as §2
[11] = biological target: Stromelysin-3 (Homo sapiens) (UniProt P24347); test: Inhibition of MMP11 (unknown origin) using (5-FAM/QXLTM) FRET peptide substrate assessed as residual activity at 10 uM incubated for 15 mins prior to substrate addition measured for 2 hrs; how it was run: as §2
[12] = biological target: Granzyme B (Homo sapiens) (UniProt P10144); test: Inhibition of Granzyme B (unknown origin) using Ac-IEPD-AMC substrate assessed as residual activity at 10 uM incubated for 15 mins prior to substrate addition measured for 2 hrs; how it was run: as §2
Granzyme B (Homo sapiens), sequence (P10144 whole entry): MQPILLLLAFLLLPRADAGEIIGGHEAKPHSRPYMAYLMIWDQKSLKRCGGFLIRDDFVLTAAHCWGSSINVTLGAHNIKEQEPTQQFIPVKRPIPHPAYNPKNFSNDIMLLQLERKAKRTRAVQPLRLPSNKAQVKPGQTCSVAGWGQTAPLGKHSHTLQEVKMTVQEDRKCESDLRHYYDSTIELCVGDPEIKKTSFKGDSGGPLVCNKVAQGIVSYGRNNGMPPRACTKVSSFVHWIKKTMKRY

[13] = biological target: Coagulation factor VII (Homo sapiens) (UniProt P08709); test: Inhibition of Factor-7a (unknown origin) using Z-VVR-AMC substrate assessed as residual activity at 10 uM incubated for 15 mins prior to substrate addition measured for 2 hrs; how it was run: as §2
[14] = biological target: Vitamin K-dependent protein C (Homo sapiens) (UniProt P04070); test: Inhibition of Activated Protein C (unknown origin) using Boc-DVLR-ANSNH-C4H9 substrate assessed as residual activity at 10 uM incubated for 15 mins prior to substrate addition measured for 2 hrs; how it was run: as §2
Cathepsin G = Cathepsin G (Homo sapiens, UniProt P08311); test: Inhibition of Cathepsin G (unknown origin) using Suc-AAPF-AMC substrate incubated for 15 mins prior to substrate addition measured for 2 hrs; how it was run: as §2
Cathepsin G, sequence (P08311 whole entry): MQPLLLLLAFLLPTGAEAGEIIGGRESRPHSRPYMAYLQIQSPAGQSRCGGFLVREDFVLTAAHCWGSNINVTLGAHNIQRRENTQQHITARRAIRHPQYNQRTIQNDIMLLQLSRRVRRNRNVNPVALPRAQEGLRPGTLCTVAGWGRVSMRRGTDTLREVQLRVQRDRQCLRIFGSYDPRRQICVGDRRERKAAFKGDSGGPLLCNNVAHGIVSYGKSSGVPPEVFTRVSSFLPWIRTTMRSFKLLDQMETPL

Trypsin = Trypsin (Homo sapiens, UniProt P07477+P07478+P35030); test: Inhibition of Trypsin (unknown origin) using H-D-CHA -Ala-Arg-AMC.2AcOH substrate incubated for 15 mins prior to substrate addition measured for 2 hrs; type: protein assay; how it was run: as §1
Homo sapiens = species: Homo sapiens; test: Inhibition of Thrombin alpha (unknown origin) using H-D-CHA -Ala-Arg-AMC.2AcOH substrate assessed as residual activity at 10 uM incubated for 15 mins prior to substrate addition measured for 2 hrs; how it was run: as §1
[15] = biological target: Pro-cathepsin H (Homo sapiens) (UniProt P09668); test: Inhibition of Cathepsin H (unknown origin) using R-AMC substrate assessed as residual activity at 10 uM incubated for 15 mins prior to substrate addition measured for 2 hrs; how it was run: as §2
Pro-cathepsin H (Homo sapiens), sequence (P09668 116-335 limits assumed, other chains not shown): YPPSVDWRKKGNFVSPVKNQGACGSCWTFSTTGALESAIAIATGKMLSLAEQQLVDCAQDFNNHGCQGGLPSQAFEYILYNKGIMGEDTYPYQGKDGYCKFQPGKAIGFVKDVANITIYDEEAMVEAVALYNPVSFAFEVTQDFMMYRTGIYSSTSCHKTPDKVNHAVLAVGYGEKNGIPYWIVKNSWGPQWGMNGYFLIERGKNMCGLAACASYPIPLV

[16] = biological target: Stromelysin-2 (Homo sapiens) (UniProt P09238); test: Inhibition of MMP10 (unknown origin) using (5-FAM/QXLTM) FRET peptide substrate assessed as residual activity at 10 uM incubated for 15 mins prior to substrate addition measured for 2 hrs; how it was run: as §2
Stromelysin-2 (Homo sapiens), sequence (P09238 99-476 limits assumed): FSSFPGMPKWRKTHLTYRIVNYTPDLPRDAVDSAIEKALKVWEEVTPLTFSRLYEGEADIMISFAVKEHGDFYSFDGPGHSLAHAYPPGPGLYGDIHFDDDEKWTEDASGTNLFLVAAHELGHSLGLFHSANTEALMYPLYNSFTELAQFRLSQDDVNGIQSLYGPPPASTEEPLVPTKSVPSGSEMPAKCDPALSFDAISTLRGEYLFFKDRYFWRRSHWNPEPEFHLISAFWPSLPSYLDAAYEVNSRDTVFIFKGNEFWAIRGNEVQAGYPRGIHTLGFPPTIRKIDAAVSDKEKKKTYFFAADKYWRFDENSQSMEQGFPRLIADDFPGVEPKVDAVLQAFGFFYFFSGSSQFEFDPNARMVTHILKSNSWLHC

Papain (Carica papaya) = Papain (Carica papaya) (UniProt P00784); test: Inhibition of papaya Papain using Z-FR-AMC substrate assessed as residual activity at 10 uM incubated for 15 mins prior to substrate addition measured for 2 hrs; how it was run: as §1
Papain (Carica papaya), sequence (P00784 whole entry): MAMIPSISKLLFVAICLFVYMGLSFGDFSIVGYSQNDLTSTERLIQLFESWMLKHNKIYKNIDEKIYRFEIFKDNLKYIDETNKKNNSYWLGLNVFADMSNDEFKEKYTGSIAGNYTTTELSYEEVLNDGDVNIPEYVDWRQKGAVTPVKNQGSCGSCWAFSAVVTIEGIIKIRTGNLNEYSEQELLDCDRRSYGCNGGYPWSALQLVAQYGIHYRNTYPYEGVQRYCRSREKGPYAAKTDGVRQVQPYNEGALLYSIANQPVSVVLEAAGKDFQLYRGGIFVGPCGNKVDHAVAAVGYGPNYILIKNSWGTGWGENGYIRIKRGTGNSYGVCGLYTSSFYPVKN

[17] = biological target: T1, Neutrophil elastase (Homo sapiens); settings: 10 uM; remark: listed apart in the source
[18] = biological target: Urokinase-type plasminogen activator (Homo sapiens) (UniProt P00749); test: Inhibition of Urokinase (unknown origin) using Bz-b-Ala-Gly-Arg-AMC.AcOH substrate assessed as residual activity at 10 uM incubated for 15 mins prior to substrate addition measured for 2 hrs; how it was run: as §1
[19] = biological target: Dipeptidyl peptidase 4 (Homo sapiens) (UniProt P27487); test: Inhibition of DPP4 (unknown origin) using H-GP-AMC substrate assessed as residual activity at 10 uM incubated for 15 mins prior to substrate addition measured for 2 hrs; how it was run: as §2
Dipeptidyl peptidase 4 (Homo sapiens), sequence (P27487 whole entry, looked up): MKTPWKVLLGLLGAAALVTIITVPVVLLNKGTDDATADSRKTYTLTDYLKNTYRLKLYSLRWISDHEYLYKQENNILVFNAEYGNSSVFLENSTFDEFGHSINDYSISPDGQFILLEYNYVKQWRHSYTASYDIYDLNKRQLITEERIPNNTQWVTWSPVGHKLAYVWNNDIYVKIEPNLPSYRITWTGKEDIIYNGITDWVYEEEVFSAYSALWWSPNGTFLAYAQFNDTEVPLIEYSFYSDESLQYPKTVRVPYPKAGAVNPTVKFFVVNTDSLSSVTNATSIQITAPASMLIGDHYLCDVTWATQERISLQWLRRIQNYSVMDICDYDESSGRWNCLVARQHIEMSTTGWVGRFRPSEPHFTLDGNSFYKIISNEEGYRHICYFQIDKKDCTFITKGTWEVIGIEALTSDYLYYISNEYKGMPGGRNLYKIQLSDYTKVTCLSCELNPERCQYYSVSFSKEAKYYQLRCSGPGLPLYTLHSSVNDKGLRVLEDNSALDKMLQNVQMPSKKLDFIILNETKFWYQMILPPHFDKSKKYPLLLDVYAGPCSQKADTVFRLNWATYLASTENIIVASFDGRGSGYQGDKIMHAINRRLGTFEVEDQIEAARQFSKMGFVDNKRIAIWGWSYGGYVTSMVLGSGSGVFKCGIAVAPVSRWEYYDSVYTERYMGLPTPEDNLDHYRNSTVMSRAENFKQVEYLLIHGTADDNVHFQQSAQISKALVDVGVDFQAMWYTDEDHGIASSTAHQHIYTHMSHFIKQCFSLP

[20] = biological target: Beta-secretase 1 (Homo sapiens) (UniProt P56817); test: Inhibition of BACE1 (unknown origin) using MCA-SEVNLDAEFRK(Dnp)-RR-NH2 substrate assessed as residual activity at 10 uM incubated for 15 mins prior to substrate addition measured for 2 hrs; how it was run: as §2
Beta-secretase 1 (Homo sapiens), sequence (P56817 whole entry): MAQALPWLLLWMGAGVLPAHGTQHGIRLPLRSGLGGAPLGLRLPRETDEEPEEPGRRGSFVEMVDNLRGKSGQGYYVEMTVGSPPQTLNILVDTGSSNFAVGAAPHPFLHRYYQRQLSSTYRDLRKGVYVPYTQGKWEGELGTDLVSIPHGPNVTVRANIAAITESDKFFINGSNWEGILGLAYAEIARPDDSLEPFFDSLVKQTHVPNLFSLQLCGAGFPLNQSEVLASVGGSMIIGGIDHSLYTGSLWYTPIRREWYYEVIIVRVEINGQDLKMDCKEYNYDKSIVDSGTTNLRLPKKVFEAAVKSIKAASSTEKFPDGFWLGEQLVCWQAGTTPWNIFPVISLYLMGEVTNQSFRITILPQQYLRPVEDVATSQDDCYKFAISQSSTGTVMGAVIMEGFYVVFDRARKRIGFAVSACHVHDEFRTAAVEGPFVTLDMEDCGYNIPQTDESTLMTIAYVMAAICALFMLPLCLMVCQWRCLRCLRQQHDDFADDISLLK

[21] = biological target: Kallikrein-8 (Homo sapiens) (UniProt O60259); test: Inhibition of Kallikrein-8 (unknown origin) using VPR-AMC substrate assessed as residual activity at 10 uM incubated for 15 mins prior to substrate addition measured for 2 hrs; how it was run: as §2
Kallikrein-8 (Homo sapiens), sequence (O60259 whole entry): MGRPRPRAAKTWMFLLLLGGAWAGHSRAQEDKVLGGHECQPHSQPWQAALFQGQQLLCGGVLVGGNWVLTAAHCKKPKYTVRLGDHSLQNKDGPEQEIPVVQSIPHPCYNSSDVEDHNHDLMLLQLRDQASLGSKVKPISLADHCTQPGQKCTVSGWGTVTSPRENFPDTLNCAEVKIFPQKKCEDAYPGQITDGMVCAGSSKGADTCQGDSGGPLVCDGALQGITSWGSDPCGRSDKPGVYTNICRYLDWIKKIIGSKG

C/C=C1\NC(=O)[C@@H](NC(=O)[C@@H](NC(=O)[C@@H](COS(=O)(=O)[O-])OC)C(C)C)[C@@H](C)OC(=O)[C@H]([C@H](C)CC)NC(=O)[C@H](Cc2ccccc2)N(C)C(=O)[C@H](Cc2ccccc2)N2C(=O)[C@H](CC[C@H]2O)NC1=O.[Na+] [Symplostatin 5]
> 5: pIC50 [4] | pIC50 (Trypsin)
< 10 µM: IC50 (Tryptase gamma) | IC50 (Cathepsin G)
100%: Activity [2] | Activity [5] | Activity [6] | Activity [9] | Activity [10] | Activity [11] | Activity [12] | Activity [13] | Activity [14] | Activity (Homo sapiens) | Activity [15] | Activity [16] | Activity (Papain (Carica papaya)) | Activity [18] | Activity [19] | Activity [20]
6.1: pIC50 [8]
active: inhibition [1] | inhibition [17]
50%: Activity [7] | Activity [21]
inactive: inhibition [3]
